An excerpt weighted towards active compounds, which were near 1.5% of everything screened.
CRFR2-BP antag: antagonists of CRF-BP/CRF-R2 complex, primary screen, cell-based, HEK293, calcium dye fluorescence, uHTS | CRF-induced calcium fluorescence | inhibition, % at 11.8 µM | hit rate 0.59% among 350,000;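 active = inhibition of the ligand-induced calcium signal above about 50% at the single tested concentration, limit read from the data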
PKA-R1A activ: activators of PKA-R1A holoenzyme, primary screen, biochemical, fluorescence polarization, Cy5-IP20, bovine R1A, mouse PKAc; cAMP-dependent protein kinase type I-alpha regulatory subunit (Bos taurus) + …; PKA-R1A dissociation; scaled: DMSO 0%, 113 µM cGMP 100%; activation, % at 11.4 µM; hit rate 0.083% among 340,000;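 active = percent activation above the mean of all tested compounds plus 3 SD, cut at about 19% in these data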;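 note: higher means more PKAc released from R1A so a rise in polarization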
S100A4 inh HTS: inhibitors of S100A4-myosin IIA peptide binding, primary screen, biochemical, fluorescence polarization, TAMRA-MyoIIA peptide | Protein S100-A4 (Homo sapiens), P26447 | inhibition, % at 10.7 µM | hit rate 0.14% among 360,000 | AID 652163, 2013;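 active = mean inhibition of at least 70% across replicates, with every replicate also reaching that level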
Target sequence (P26447 whole entry, looked up): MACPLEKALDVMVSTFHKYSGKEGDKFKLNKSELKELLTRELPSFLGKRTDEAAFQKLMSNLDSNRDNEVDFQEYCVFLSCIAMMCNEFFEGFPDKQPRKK
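Assay system: human S100A4 monomer with TAMRA-labelled myosin IIA peptide / Buffer or medium: Calcium-containing HEPES buffer, pH 7.2 / Reagent: TAMRA-labelled myosin IIA heavy-chain peptide probe, 5 nM / Compound: one dose per compound / Timing: polarization read 5 min after assay mix addition, stable 5–60 min / Benchmarks: neutral control DMSO, positive control TFP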
SIRT5 block: SIRT5 desuccinylase inhibitors, primary screen, biochemical, fluorescence imaging, single point, set 5; NAD-dependent protein deacylase sirtuin-5, mitochondrial (Homo sapiens), Q9NXA8; Purified SirT5, succinyl-peptide AMC, trypsin-coupled fluorescence; inhibition, % at 15 µM; hit rate 1.1% among 330,000; in the data active = inhibition above about 15%
PKA-R2B act: activators of PKA-R2B holoenzyme, primary screen, biochemical, fluorescence polarization, Cy5-IP20, human | activation, % at 11.4 µM | cAMP-dependent protein kinase catalytic subunit beta (Homo sapiens) + cAMP-dependent … | PKA-R2B holoenzyme dissociation; R2B truncated from residue 108, S112A mutant; 0% DMSO only, 100% 113 µM cGMP | hit rate 0.079% among 340,000;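 active = activation above a cutoff set at the mean over all compounds plus 3 SD, cut at about 18% in these data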;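 note: higher means more holoenzyme dissociation and a rise in polarization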
Target sequence (P31323 whole entry, looked up, other chains not shown, the tested form may be a part): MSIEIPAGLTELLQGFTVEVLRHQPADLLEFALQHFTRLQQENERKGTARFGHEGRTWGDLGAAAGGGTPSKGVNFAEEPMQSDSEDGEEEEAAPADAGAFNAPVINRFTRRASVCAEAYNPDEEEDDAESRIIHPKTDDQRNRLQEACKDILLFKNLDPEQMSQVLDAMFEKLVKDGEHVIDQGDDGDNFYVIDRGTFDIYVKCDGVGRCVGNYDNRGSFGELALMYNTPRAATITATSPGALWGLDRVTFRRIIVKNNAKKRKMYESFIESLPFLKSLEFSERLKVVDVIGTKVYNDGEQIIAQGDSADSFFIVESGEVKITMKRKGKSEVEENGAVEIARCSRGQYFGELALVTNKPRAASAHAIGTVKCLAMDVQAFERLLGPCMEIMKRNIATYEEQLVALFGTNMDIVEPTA
Numbers without * were called inactive; u = inconclusive; x = no result given; ! = not confirmed by another sample.

SMILES | CRFR2-BP antag | PKA-R1A activ | S100A4 inh HTS | SIRT5 block | PKA-R2B act
CC(=O)N1CCCCN2[C@H](CO)[C@H](c3ccc(C#Cc4ccccc4F)cc3)[C@@H]2C1 | x | x | 97* | 0 | x
COc1ccccc1CCNC(=O)CCn1nc(C)c2c(C)n(-c3ccccc3)nc2c1=O | 76* | -4 | 2 | -1 | 5
CCCOc1ccc(C(=O)N2CCN(c3ccc(NC(=O)CC)cc3Cl)CC2)cc1 | 62* | 0 | 0 | 1 | 3
COCC(=O)Nc1ccc2c(c1)[C@@H]1C[C@H](CC(=O)NCc3ccncc3)O[C@@H](CO)[C@@H]1O2 | x | x | 7 | 1 | x
COc1ccccc1NC(=O)N1CCCCN2[C@H](CO)[C@H](c3ccc(-c4cccc(F)c4)cc3)[C@@H]2C1 | x | x | 1 | 16* | x
CN(C)C(=O)c1cc(C(=O)c2ccc(C(F)(F)F)cc2F)c[nH]1 | 14 | 1 | -7 | 34* | -5
COc1cccc(-c2cn(CC[C@H]3CC[C@H](NC(=O)CC4CC4)[C@H](CO)O3)nn2)c1 | x | x | 12 | 1 | x
COc1ccc(NC(=O)Nc2ccc3c(c2)CC(=O)N([C@@H](C)CO)C[C@H](C)[C@@H](CN(C)Cc2ccc(Oc4ccccc4)cc2)O3)cc1 | x | x | -7 | 23* | x
CN1C[C@H](O)COC[C@@H]2O[C@H](CC(=O)NC3CCC3)CC[C@H]21 | x | x | 6 | 1 | x
COc1ccc(C#Cc2ccc([C@H]3[C@H]4CN(C(=O)Nc5ccccc5)CCCCN4[C@H]3CO)cc2)cc1 | x | x | 119* | -1 | x
O=S(=O)(c1cccc(F)c1)N1CC[C@@H]2[C@H]1c1cc(C#Cc3ccccc3F)ccc1N[C@@H]2CO | x | x | -4 | 6 | x
CCCNC(=O)C[C@H]1C[C@H]2c3cc(NC(=O)Nc4ccc(F)cc4)ccc3O[C@H]2[C@H](CO)O1 | x | x | 0 | -1 | x
C[C@@H]1CN([C@@H](C)CO)C(=O)c2cc(NC(=O)CCC(F)(F)F)ccc2O[C@H]1CN(C)Cc1ccccc1 | x | x | 11 | 0 | x
CCC(C)NC(=O)/C=C/c1cccs1 (stereo not drawn) | 16 | 0 | 1 | 17* | -7
C[C@@H]1CN([C@H](C)CO)C(=O)c2cc(C#CC3CCCCC3)cnc2O[C@H]1CN(C)C(=O)NC1CCCC1 | x | x | u | 2 | x
O=C(Cc1ccncc1)NCC[C@H]1CC[C@H](NC(=O)C2CC2)[C@@H](CO)O1 | x | x | 34 | 0 | x
CC(C)N(C(=O)C[n+]1ccsc1N)c1ccccc1 | 59* | -3 | -3 | 1 | 2
Cc1c(Cl)cccc1NC(=O)CCCn1nc([N+](=O)[O-])cc1C | -8 | -14 | 12 | -4 | -9
CCCNC(=O)Nc1ccc2c(c1)OC[C@@H](C)N(Cc1ccccn1)C[C@@H](C)[C@H](OC)CN(C)C2=O | x | x | 2 | 1 | x
O=C(O)c1cccc(-n2cccc2/C=C2\NC(=O)N(Cc3ccc(F)cc3)C2=O)c1 | -1 | -2 | -1 | 16* | 7
C#CCOCCOCCOCCNc1nc(N2CCN(C(=O)CCCCCCCCCCNC(=O)Cn3cc(CCCCCN)nn3)CC2)nc(N2CCN(C(=O)CCCCCCCCCCNC(=O)[C@H]([C@@H](C)CC)n3cc(CCCCN=C(N)N)nn3)CC2)n1 | -110 | 2 | x | x | 21*
O=C(CSc1nnc(COc2ccccc2)o1)N1CCOCC1 | -6 | 4 | -5 | 23* | -5
O=C(O)c1cc(N2N=C(C(F)(F)F)/C(=C/C=C/c3ccco3)C2=O)ccc1Cl | 4 | 4 | -7 | 63* | -4
CNC[C@@H]1Oc2ccc(NS(=O)(=O)c3c(C)noc3C)cc2C(=O)N([C@H](C)CO)C[C@H]1C | x | x | 4 | -7 | x
C[C@@H]1CN([C@@H](C)CO)S(=O)(=O)c2ccc(/C=C/c3ccccc3)cc2O[C@H]1CN(C)C(=O)c1ccc2c(c1)OCO2 | x | x | 3 | 27* | x
SMILES | CRFR2-BP antag | PKA-R1A activ | S100A4 inh HTS | SIRT5 block | PKA-R2B act
COc1ccc(S(=O)(=O)Nc2ccc3c(c2)CC(=O)N([C@@H](C)CO)C[C@@H](C)[C@@H](CN(C)CC2CCCCC2)O3)cc1 | x | x | -14 | 13 | x
Cc1ccc2c(CC(=O)NCc3ccc4c(c3)OCO4)coc2c1 | -2 | -13 | x | x | -3
O=C(C1CCCC1)N1C[C@@H]2N[C@H](C1)C2c1ccc(-c2ccccc2F)cc1 (stereo partly drawn) | x | x | -3 | 25*! | x
Cc1cccn2c(CNC3CCCc4ccccc43)c(C(=O)N3CCOCC3)nc12 (stereo not drawn) | -10 | 3 | -7 | -4 | -11
CN(C(=O)c1cccc(NC(=O)Cc2ccc(NC(=O)C3CCN(C(=O)C4CCCC4)CC3)cc2)c1)C1CCC1 | 7 | -16 | -1 | -6 | -6
Cc1c(CCO)sc[n+]1CC(=O)OCCC12CC3CC(CC(C3)C1)C2 | 5 | -9 | -5 | -6 | 4
C[C@H]1CN([C@@H](C)CO)S(=O)(=O)c2ccc(-c3cccnc3)cc2O[C@H]1CN(C)C(=O)C1CCC1 | x | x | 1 | 0 | x
CC(C)(C)c1ccc(C(=O)O/N=C(\N)Cc2cccs2)cc1 | 5 | -8 | 1 | 34* | 6
CC(=O)c1cccc(NC(=O)CCS(=O)(=O)c2ccc(Br)s2)c1 | 14 | -14 | -9 | 19* | -12
c1ccc(SCCc2ccncc2)cc1 | -2 | 1 | x | x | -11
C[C@H](CO)N1C[C@H](C)[C@H](CN(C)C(=O)NC2CCCCC2)Oc2cc(C#Cc3cccc(F)c3)ccc2S1(=O)=O | x | x | 1 | -3 | x
COc1cc(/C=C2\C(=N)N3N=C(S(C)(=O)=O)SC3=NC2=O)cc(OC)c1OCCOc1cccc(C)c1 | 44 | -3 | -1 | 2 | 5
CCOC(=O)N(C)C[C@H]1OCc2cn(nn2)CCCC(=O)N([C@H](C)CO)C[C@H]1C | x | x | -7 | 17* | x
CO[C@H]1CN(C)C(=O)c2cc(NS(=O)(=O)c3ccccc3)ccc2OC[C@@H](C)N(Cc2nccs2)C[C@H]1C | x | x | -5 | -3 | x
C[C@@H]1CN([C@H](C)CO)S(=O)(=O)c2ccc(C#Cc3ccncc3)cc2O[C@@H]1CN(C)CC1CC1 | x | x | 8 | -2 | x
